Measurements reported in the EternaBench riboswitch data.

System: MS2 coat protein
Assay: apparent Kd, MS2 coat protein; higher = weaker binding; RNA-MaP array; FMN 200 µM where present
Method in brief: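 Designs were transcribed by stalled E. coli RNA polymerase on Illumina sequencing-chip clusters. They were titrated with SNAP-549-labelled MS2 coat protein from 0.7 or 1.5 nM, doubling to 3 µM, without and then with constant ligand. Buffer: 100 mM Tris-HCl pH 7.5, 80 mM KCl, 4 mM MgCl2, BSA, DTT, yeast tRNA, Tween-20. Green signal was normalised to red-channel RNA signal and control-cluster median Fmax. Apparent Kd is the median of filtered per-cluster binding-curve fits.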

[1] = designed as: ON switch for flavin mononucleotide, no ligand
[2] = ligand present: flavin mononucleotide, designed as: ON switch for flavin mononucleotide
[3] = designed as: OFF switch for flavin mononucleotide, no ligand
[4] = ligand present: flavin mononucleotide, designed as: OFF switch for flavin mononucleotide

Sequence | apparent Kd [1] | apparent Kd [2] | apparent Kd [3] | apparent Kd [4]
AAGUUUGUACGAGGAUAUCAGUUGUUUCUAAAUUCAACAUGAGGAUCACCCAUGUAGCAAUGGAGUGAGAAGGCGUGUGGGCAA | 0.457 µM | 0.24 µM |  | 
AUUUCGUCAGGAUAUCCUAGUAAUUGUUUCAUAUUUACGAUGGAGAAGGGACAUGAGGAUCACCCAUGUUGGUC |  |  | 0.0558 µM | 0.169 µM
GUCAGCUCGUGAGGAUAUACAUGUGCUGGAGACAGCACUAAUUAAAUCACAUGAGGAUCACCCAUGUAGAAGGCACGAGCUGAU |  |  | 0.0166 µM | 0.0264 µM
GCCAGGCGAGGAUAUGCGAGGUAGCCUUUGUCCGGAUACUGACAUGAGGAUCACCCAUGUAGAAGGUGCCUAGG |  |  | 0.0702 µM | 0.258 µM
UAAUUAAAUGUGAGGAUAUGCUGGUCCUUGGAUCAGCAGAAGGCACAUGAGGAUCACCCAUGUAAUUUAUUUAU |  |  | 0.0752 µM | 0.285 µM
GUGCCUCAGAACAUGAGGAUCACCCAUGUGCUGCGGGCACCGUAGGAUAUGAUGGUACGCUACCAUCAGAAGGAUGAUGGUACC | 0.00483 µM | 0.00492 µM |  | 
AAACUGCAGAAGAUAAUAAUGAAUACAUGAGGAUCACCCAUGUAGGAUAUCGUCAGGAAUACUGACGAGAAGGACAUACUGCAG |  |  | 0.0143 µM | 0.0156 µM
GAAGAGACAGGAUAUACAUGAGGAUCACCCAUGUGAGUAUGUUGGAGGCGGAGGAGGUGUAGAAGGGUCAAAGA |  |  | 0.0243 µM | 0.0261 µM
UCGUGAAGGACAGGAUAUGGACAUGAGGAUCACCCAUGUACAUGGGAAUAUAUACUGAAUUUGUACUAGAAGGGUUACAUAAAC |  |  | 0.0309 µM | 0.0198 µM
GAACGUGACAUGAGGAUCACCCAUGUUGCCUUGGCCAGGUCGUAGGAUAUCCUGAUGAUUAAUUUGGAGAAGGGCGACUGGGAG | 0.0361 µM | 0.0153 µM |  | 
GCCCUCGCUGAGGAUAUUAUCUGGCUCGAUUGAUAAGAAGGCAGUACAUGAGGAUCACCCAUGUGGUUCGUUCG |  |  | 0.0694 µM | 0.265 µM
AACUCUGAGAAGGAUAUUCAAUGGGAAACGAUGGAAGAAGGUUUCACAUGAGGAUCACCCAUGUCGAAUAGUGA |  |  | 0.0719 µM | 0.0639 µM
UCUAGACCGACAGGAUAUCAUGGCUGGAUAUAGUACAUGAGGAUCACCCAUGUCGGCUAGAGCGAUGAGAAGGGUCGGUUGCUC | 0.414 µM | 0.0873 µM |  | 
UUAUUAUGUGUAGGAUAUGCAUAUUCUUAUUAUGCAGAAGGACAUGAGGAUCACCCAUGUAUAUUAUUAUUAUAUAUUAUAUAU |  |  | 0.0146 µM | 0.0131 µM
GCACAUUUGUAAGGAUAUACAACAUGAGGAUCACCCAUGUGAUUGAAUUUAGUAGAAGGUACAGAAAUGAGUAUCACUUUUGUA | 0.0168 µM | 0.0109 µM |  | 
AAAAUGUCAGGAUAUUGUUAGUUUAGUUGUUUGUAUUAGUUCGAGAAGGGACAUGAGGAUCACCCAUGUUGAAA |  |  | 0.0338 µM | 0.033 µM
CUAGAGGAUUAAGGAUAUGCAGAGAGAUCAUGCGCGUCGCGCACAUGAGGAUCACCCAUGUAAGAGCAGAAGGUAACUAUGAUC |  |  | 0.0183 µM | 0.0166 µM
ACUGGGCGCCAACCCAUGUCUAUGGAGGAUAUUACUGCCGGUAUCUCACAUGAGGAUCACCCAUGUAAGAAGGCCAUAAGCACA |  |  | 0.0343 µM | 0.176 µM
GUCUGAUUGUAGAAGGUACUUAAUACUCAUGUAACAUGAGGAUCACCCAUGUAUCAUCAAUAUUGUAAGGAUAUACAAAUCUCA | 0.15 µM | 0.0284 µM |  | 
GGAUAGGACAGAGGAUAUACGUGCUAGAGAUACUAGCAAAUUUUCCUCACAUGAGGAUCACCCAUGUAGAAGGCUGUCCUAUCG |  |  | 0.0246 µM | 0.511 µM
AUUAUGUCAGGAUAUCAGUAGUAAAAAAAAAAAAUUACUACUGAGAAGGGACAUGAGGAUCACCCAUGUCAAAA |  |  | 0.023 µM | 0.0306 µM
GUGGUACAUGAGGAUCACCCAUGUCAGGAUAUCGCGUGGUUUUUUGCGGCCGCGCGCGCGAGAAGGGACGUCUU |  |  | 0.0363 µM | 0.0433 µM
UGGUACAUGGGAGGAUAUGGGUUGAUAACAUGAGGAUCACCCAUGUUAAAUAUGCCUCAUGGCAACUAGAAGGCCCAUGUACCU | 0.463 µM | 0.0951 µM |  | 
GUUAAGGUAGGAUAUACGAUAAUAUAGGGUAGAUAUAGAACACAUGAGGAUCACCCAUGUAGAAGGACCAAUUG |  |  | 0.0295 µM | 0.0889 µM
GUAGCUAUCGGAGGAUAUUCAUACUGGAAACGGACAUGAGGAUCACCCAUGUGGCGAAAGCCUUGGGAGAAGGCCGAUCGCUAC | 0.123 µM | 0.00813 µM |  | 
UUUUAACAUGAGGAUCACCCAUGUGAGGAUAUCGAAAUUUAUAUUAAUAUUAAUUUUUCGAGAAGGCACAUUUU |  |  | 0.132 µM | 0.15 µM
GAGGCACAUGAGGAUCACCCAUGUGGGUAGAACAUAGGAUAUCACCAACAAAUUACCCGGUGAGAAGGAUGAUGCC | 0.234 µM | 0.0574 µM |  | 
AGUAUGCACGCAGGAUAUACAUGAGGAUCACCCAUGUGGAACAGUGUAGUACUAGUUGAUCCUCAGUAGAAGGGCGGUCAAAUA |  |  | 0.0478 µM | 0.0427 µM

Sequence | apparent Kd [1] | apparent Kd [2] | apparent Kd [3] | apparent Kd [4]
UGGAUAGGAAAAUUUGUCCAUUGUACAGAAGGCCAACAUGAGGAUCACCCAUGUAAGAAAAGGAUGGAGGAUAUGUAUAGGGCC | 0.0645 µM | 0.0209 µM |  | 
CUGAAGAGAGAAGGAUAUCACAGGAUGGAGAUCUCUGAAUAAACAUGAGGAUCACCCAUGUCCAGUGAGAAGGUCUCGGUUCCG |  |  | 0.186 µM | 0.195 µM
UUCCUCGAAGGAUAUUCGACUAGGUACAUGAGGAUCACCCAUGUCAUGAGCCCAAUAGGCGAAGAAGGUCGAGUGU |  |  | 0.0235 µM | 0.0346 µM
CGACAAGUCGUAGGAUAUGGUGAUGUACAUGAGGAUCACCCAUGUCCGUCUUCUCUCACAAGAUGCCAGAAGGGCGACUUCCGG | 0.676 µM | 0.404 µM |  | 
UGGUACAUGGGAGGAUAUGGGUUGAUAACAUGAGGAUCACCCAUGUUAAAUAAGCCGAGAGGCUACCAGAAGGCCCAUGUACCU | 0.00729 µM | 0.00499 µM |  | 
GGAUGACAAAGUCAUCCUUAACGAACAUGAGGAUCACCCAUGUAGGAUAUGCUACUCAAAGAGUAGCAGAAGGACAUGUGCCUU |  |  | 0.035 µM | 0.242 µM
GGAUCGAGUGUGAGGAUAUGCUGGUCCUUGGAUCAGCAGAAGGCACAUGAGGAUCACCCAUGUGUUCCCGGUCC |  |  | 0.0489 µM | 0.577 µM
AAGAAGUGAGGAUAUACGCGAACAAAAAAAAAAAAGAAAGCGUAGAAGGCACAUGAGGAUCACCCAUGUCAAAA |  |  | 0.0261 µM | 0.0273 µM
AAACAGCGAGAUAAUAAUGAUUACAUGAGGAUCACCCAUGUAUAGGAUAUCGUCAGGAAUACUGACGAGAAGGAUACAACGCUG |  |  | 0.016 µM | 0.0265 µM
UGGUGAAAUGUAGGAUAUGGAAAUAAAUUUUAACCAGAAGGACAUGAGGAUCACCCAUGUGAUAGAGAAUUAAUAAUAUCUCCU |  |  | 0.0186 µM | 0.0299 µM
AAUUAAUUAAUUAAUAUACAUGAGGAUCACCCAUGUAAGAUCAAGGAUAUCAGCUCGAAUAGAGCUGAGAAGGUGAUCACAUGU | 0.533 µM | 0.673 µM |  | 
GAGCAGGUAAUAAAGUAGAAAUACAUGAGGAUCACCCAUGUAUAGGAUAUCGUCAGGAAUACUGACGAGAAGGAUACAUCCUGC |  |  | 0.0142 µM | 0.0181 µM
UGGUACAUGAGGAUCACCCAUGUAAGAGCCCUCAUGCGAUGUAGAAGGAUUAUGCGAGUAGUGCAAUAGGAUAUACAUGAGUUU |  |  | 0.216 µM | 0.163 µM
GUGCACAUUCGAGGAUAUCGGAGAGAGAUCAUUCGAGAAGGCGAUUCAUGAUGUAUUAUCCUGGACAUGAGGAUCACCCAUGUG | 0.361 µM | 0.107 µM |  | 
GGUCUGAUAUGAGGAUAUGCUCAGGAUAACUGAGCAGAAGGCAUGUGAAAACAUGAGGAUCACCCAUGUGAUCAAUACAGACCA | 0.141 µM | 0.0239 µM |  | 
AUACAAAGCACAGGAUAUGGGAGUGAGAAUCAUGCUGCGAAUUGAUUCGGACCAGAAGGGUGCACAUGAGGAUCACCCAUGUAC | 0.185 µM | 0.0776 µM |  | 
AAACGGGCAGGAUAUGCGUACUCACGGGAAAACUGAAUGGUACAUGAGGAUCACCCAUGUAGAAGGGCUUAAAA |  |  | 0.0535 µM | 0.0461 µM
AAGAAGUGAGGAUAUGUCUGUGCGAAAAAAAAAAAGUGCAGACAGAAGGCACAUGAGGAUCACCCAUGUCAAAA |  |  | 0.0255 µM | 0.0371 µM
ACGUUUUAUGCAGGAUAUUGACUUAUAUUUAAACAAGAAGGGCAUUACAUGAGGAUCACCCAUGUUAUCAUGGUAUUUAAGUUC |  |  | 0.04 µM | 0.0604 µM
CCCGGCGUGACGCUACACCGAGAGCAGGAUAUUCCGCCGUGAUCUACAUGAGGAUCACCCAUGUGGAAGAAGGGCUACACAAAA |  |  | 0.00894 µM | 0.0375 µM
AAAAAGUGAGGAUAUACAUGAGGAUCACCCAUGUGAAAGUCGAAAAAAAAGACAAAAAGUAGAAGGCACAAAAA |  |  | 0.0307 µM | 0.0327 µM
AUCGGUCCGUAGAAGGGUGACAUGAGGAUCACCCAUGUGCCGUGGGCAUUUAUGCCUCCACGGCCACAGGAUAUACGGAGUUGA | 0.054 µM | 0.0368 µM |  | 
GAGUGACACCAGAAGGGCCAGGAAAGAACCCUGGUAGGAUAUGGAGCGCCCUCGUAACGACCGACAUGAGGAUCACCCAUGUCC | 0.193 µM | 0.0347 µM |  | 
UUUUUAUUUGAAGGAUAUACUUAACAUGAGGAUCACCCAUGUGGUGUUGUGAGUGAGUGAGUUUAGUAGAAGGUCAAUUCUUUU |  |  | 0.401 µM | 0.696 µM
GAAGCACACAUUAACAUGAGGAUCACCCAUGUCAAAAGACAUGAGGAUAUGGAUCUGAAGAAGAUCCAGAAGGCAUUGUGCUAA | 0.388 µM | 0.0256 µM |  | 
GCGUUAGUAUCACAUGUAUUACAUGAGGAUCACCCAUGUUACUAGGAUAUGUAUUAGAAUUAUCAACAGAAGGAGUAAUAACGC |  |  | 0.0126 µM | 0.0203 µM
UUUGUCUGUGUGAGGAUAUACUUUGUUUGGUCGUUGUAGAAGGCACAUGAGGAUCACCCAUGUAGUUUGUUGUG |  |  | 0.0204 µM | 0.0229 µM
